Results as given in PubChem BioAssay.
Unmarked numbers belong to inactive results. Records with an inconclusive call do not appear. Activity calls are given as the source filed them.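 The calls were made as follows, unless noted: active = viability at or below 27.92% in each of two runs, the all-compound median minus 4 SD; inconclusive = no clear call, values can overlap the other calls; inactive = the rest.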

Key:
[1] = OD615 S. cerevisiae growth inhibition, permissive medium, pilot counter-assay, permissive growth control for S. cerevisiae lifespan shortening project (AID 705;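 active = growth inhibition above 25% in both replicates, a cutoff set 3 SD above the mean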); conditions: OD615, 24 h, at 10 µM, stronger effect = higher value
Outline: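 System: Engineered DeaD yeast | Buffer or medium: SC raffinose/galactose permissive medium | Doses: 10 µM single dose, 0.25% DMSO | Times: 24 h exposure, 30 °C | Measured by: OD615 turbidity read | Read-out: Yeast growth inhibition indicated by reduced 24 h OD615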

[2] = Restrictive medium S. cerevisiae growth inhibition, OD615, pilot screen of yeast lifespan reduction project, restrictive growth control (AID 706;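 active = growth inhibition above a set limit, 3 SD over mean compound inhibition, in both replicates, cut at about 43% in these data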;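 also: modified DeaD lifespan yeast strain shifted to restrictive glucose medium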); conditions: OD615, 48 h, at 10 µM, stronger effect = higher value
Outline: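 Assay system: engineered S. cerevisiae DeaD strain; Buffer or medium: CSMM-D glucose medium; Dosing: 10 µM compound, 0.25% DMSO; Times: cell pre-growth 4 h, compound exposure 48 h, 30 °C; Detection: absorbance (optical density) measured at 615 nm.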

[3] = viability gain of MRP-1-high H69AR cells under doxorubicin, pilot screen, MRP-1 activator project, CellTiter-Glo, duplicate (AID 807;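 active = viability increase at or above a cutoff of the median across tested compounds plus 3 SD, cut at about 8.5% in these data, passing the limit was not always enough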;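 also: compound pretreatment 18-22 h then 72 h combined with doxorubicin; 0% = doxorubicin alone and 100% = vehicle without doxorubicin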); conditions: H69AR viability with doxorubicin, CellTiter-Glo luminescence; at 10 µM; stronger effect = higher value
[4] = growth suppression of beta-catenin knockout HCT116, pilot screen, human colon tumor cells (AID 823;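 active = cell viability at or below a set limit in both duplicate runs, the limit being the all-compound median minus 4 SD, cut at about 23% in these data, passing the limit was not always enough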;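 also: 0% = wells killed by 20 µM Hyamine and 100% = untreated DMSO cell wells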); conditions: CellTiter-Glo, 60 h, at 10 µM, stronger effect = lower value
[5] = growth suppression of PTEN-deleted HCT116, pilot screen, cell-based, HCT116 clonal line, CellTiter-Glo (AID 824); conditions: 60 h, at 10 µM, stronger effect = lower value;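 also: 0% = 20 µM Hyamine control and 100% = vehicle cell control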
[6] = inhibitors of the yeast RAM network, pilot screen, dse1pr::URA3 reporter, 5-FOA selection (AID 869;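 active = inhibition over a set limit, the all-compound mean plus 3 SD, in both replicate runs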;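 also: 0% = DMSO wells with no growth and 100% = 10 µM 1-NA-PP1 with full growth; RAM network block rescues cells from 5-FOA so hits raise OD615 growth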); conditions: S. cerevisiae dse1pr::URA3 5-FOA growth, OD615, 2 d; at 10 µM; stronger effect = higher value; strain carries analog-sensitive mutant Cbk1 kinase
[7] = RAM signaling pathway blockade in yeast – S. cerevisiae, Pdr1DBD-CYC8 efflux-inhibited sensitized strain, primary screen (AID 1298;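 active = RAM network inhibition above 8.4% in each of two replicates, 3 SD over the compound average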;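 also: 0% = DMSO untreated cells without growth and 100% = 10 µM 1-NA-PP1 full growth; higher means more yeast growth rescued from 5-FOA killing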); conditions: S. cerevisiae cbk1-as DSE1-URA3 strain, 5-FOA growth OD615, 2 d; at 50 µM; stronger effect = higher value

O=C1c2cccc3cccc(c23)C(=O)N1c1nccs1
growth inhibition [1]: -1.67% | growth inhibition [2]: 0% | viability increase [3]: 0.23% | viability [4]: 104% | viability [5]: 106% | inhibition [6]: 1.98% | RAM network inhibition [7]: 6.64%

Cc1nn(-c2ccccc2)c2sc(C(=O)n3cccn3)cc12
growth inhibition [1]: -10.7% | growth inhibition [2]: -9.12% | viability increase [3]: -3.24% | viability [4]: 89.8% | viability [5]: 92.4% | inhibition [6]: 2.99% | RAM network inhibition [7]: 8.3%

COC(=O)C1=C(C)N(C)C(C)=C(C(=O)OC)C1c1ccsc1
growth inhibition [1]: -6.88% | growth inhibition [2]: -6.81% | viability increase [3]: -2.96% | viability [4]: 91.4% | viability [5]: 87.8% | inhibition [6]: 1.99% | RAM network inhibition [7]: 2.51%

O=C(Cn1cnc2c(cnn2-c2ccccc2)c1=O)N1CCOCC1
growth inhibition [1]: -4% | growth inhibition [2]: -3.03% | viability increase [3]: -0.44% | viability [4]: 101% | viability [5]: 102% | inhibition [6]: 0.17% | RAM network inhibition [7]: 1.17%

CC(CNCc1ccc2c(c1)OCO2)NCc1ccc2c(c1)OCO2 (configuration not stated)
growth inhibition [1]: -14% | growth inhibition [2]: -7.7% | viability increase [3]: -3.34% | viability [4]: 75% | viability [5]: 77.2% | inhibition [6]: -0.175% | RAM network inhibition [7]: 1.32%

CCN1CCCC1CNC(=O)Cn1cnc2sc(C)c(S(=O)(=O)N3CCC(C)CC3)c2c1=O (configuration not stated)
growth inhibition [1]: -4.5% | growth inhibition [2]: -14.6% | viability increase [3]: -4.44% | viability [4]: 104% | viability [5]: 84% | inhibition [6]: 2.9% | RAM network inhibition [7]: 4.06%

Cc1cc(=O)oc2cc3c(cc12)OCCN3
growth inhibition [1]: 5.96% | growth inhibition [2]: 2.04% | viability increase [3]: -1.47% | viability [4]: 93% | viability [5]: 97.6% | inhibition [6]: 2.65% | RAM network inhibition [7]: 3.78%

O=C(O)CCC(=O)N1CCc2cc(S(=O)(=O)N3CCC(Cc4ccccc4)CC3)ccc21
growth inhibition [1]: -6.24% | growth inhibition [2]: 0.935% | viability increase [3]: -2.63% | viability [4]: 97.8% | viability [5]: 82.2% | inhibition [6]: 1.47% | RAM network inhibition [7]: 3.85%

COc1cccc(CNC(=O)C2CCN(S(=O)(=O)c3cccc4cccnc34)CC2)c1
growth inhibition [1]: -10.5% | growth inhibition [2]: -2.92% | viability increase [3]: -1.45% | viability [4]: 100% | viability [5]: 97.5% | inhibition [6]: 2.88% | RAM network inhibition [7]: 3.03%

Cc1ccccc1CN1CCN(CC(=O)NCc2ccccn2)C1=O
growth inhibition [1]: 4.21% | growth inhibition [2]: 10.8% | viability increase [3]: 1.17% | viability [4]: 106% | viability [5]: 108% | inhibition [6]: -0.32% | RAM network inhibition [7]: 1.55%

Cc1cc(C)nc(SCSc2nc(C)cc(C)n2)n1
growth inhibition [1]: 0.095% | growth inhibition [2]: 5.64% | viability increase [3]: -2.17% | viability [4]: 104% | viability [5]: 103% | inhibition [6]: 1.23% | RAM network inhibition [7]: 5.29%

Cc1ccc2oc(=O)c3cnn(CC(=O)N4CCc5ccccc5C4)c3c2c1
growth inhibition [1]: -10.4% | growth inhibition [2]: -4.8% | viability increase [3]: -0.98% | viability [4]: 93.5% | viability [5]: 92.1% | inhibition [6]: 1.77% | RAM network inhibition [7]: 3.4%

CC1CC(C)CN(C(=O)C(NS(=O)(=O)c2ccc3c(c2)oc(=O)n3C)C(C)C)C1 (configuration not stated)
growth inhibition [1]: -16% | growth inhibition [2]: -5.28% | viability increase [3]: -2.67% | viability [4]: 103% | viability [5]: 93.6% | inhibition [6]: -0.355% | RAM network inhibition [7]: 6.92%

CCCCNC(=O)Nc1cc(C(=O)OC)ccc1C
growth inhibition [1]: -6.38% | growth inhibition [2]: -14.2% | viability increase [3]: 0.11% | viability [4]: 85.2% | viability [5]: 91.4% | inhibition [6]: 1.55% | RAM network inhibition [7]: 7.5%

O=C(NCCC1=CCCCC1)NC1CCCCC1
growth inhibition [1]: -7.04% | growth inhibition [2]: 8.29% | viability increase [3]: -0.3% | viability [4]: 87.2% | viability [5]: 87.3% | inhibition [6]: 1.33% | RAM network inhibition [7]: 5.84%

O=C(NCc1ccc2c(c1)OCO2)c1cnc2n(c1=O)CCS2
growth inhibition [1]: -2.39% | growth inhibition [2]: 4.35% | viability increase [3]: -0.06% | viability [4]: 95.9% | viability [5]: 98% | inhibition [6]: 1.17% | RAM network inhibition [7]: 1.93%

COc1ccc(Cl)cc1S(=O)(=O)N1CCN=C1C
growth inhibition [1]: 1.52% | growth inhibition [2]: -3.21% | viability increase [3]: -2.75% | viability [4]: 90.8% | viability [5]: 90% | inhibition [6]: 0.03% | RAM network inhibition [7]: 7.99%

Cn1c(NC(=O)Cc2ccc(F)cc2)cc(=O)n(C)c1=O
growth inhibition [1]: -5.41% | growth inhibition [2]: -2.77% | viability increase [3]: 3.42% | viability [4]: 109% | viability [5]: 95.4% | inhibition [6]: 1.83% | RAM network inhibition [7]: 0.62%

O=C1CC(c2ccco2)CC(O)=C1C=NCC1CCNCC1 (configuration not stated)
growth inhibition [1]: -17.1% | growth inhibition [2]: -5.49% | viability increase [3]: 1.85% | viability [4]: 102% | viability [5]: 101% | inhibition [6]: 0.37% | RAM network inhibition [7]: 3.8%

CC1CCN(C(=O)CSc2nnc(Cc3cccn3C)n2-c2ccc(F)cc2)CC1
growth inhibition [1]: -5.51% | growth inhibition [2]: 10.6% | viability increase [3]: -0.49% | viability [4]: 88.7% | viability [5]: 92% | inhibition [6]: 1.79% | RAM network inhibition [7]: 2.35%

CC1(C)CC(=O)C(C=Nc2ccccc2)=C(O)C1
growth inhibition [1]: -7.81% | growth inhibition [2]: 1.81% | viability increase [3]: -1.32% | viability [4]: 98.1% | viability [5]: 96.2% | inhibition [6]: 2.92% | RAM network inhibition [7]: 1.59%

COc1ccc(C2C(C(=O)N3CCCCC3)CCC(=O)N2c2cc(OC)c(OC)c(OC)c2)cc1 (configuration not stated)
growth inhibition [1]: -15% | growth inhibition [2]: -5.94% | viability increase [3]: -7.12% | viability [4]: 100% | viability [5]: 89% | inhibition [6]: 0.98% | RAM network inhibition [7]: 5.22%

Cc1ccc2oc3c(c(=O)c2c1)C(c1cccc(Cl)c1)N(CCCN1CCOCC1)C3=O (configuration not stated)
growth inhibition [1]: -0.165% | growth inhibition [2]: 2.74% | viability increase [3]: -3.81% | viability [4]: 76.8% | viability [5]: 79% | inhibition [6]: 0.735% | RAM network inhibition [7]: 2.4%

O=C(O)CCCC(=O)Nc1ccc(Cl)c(Cl)c1
growth inhibition [1]: 4.12% | growth inhibition [2]: -2% | viability increase [3]: -0.13% | viability [4]: 95.4% | viability [5]: 98.1% | inhibition [6]: 0.165% | RAM network inhibition [7]: 1.64%

COc1cccc(C2CC(=O)N3CN(c4ccccc4F)CSC3=C2C#N)c1 (configuration not stated)
growth inhibition [1]: 6.38% | growth inhibition [2]: 2.71% | viability increase [3]: -1.76% | viability [4]: 102% | viability [5]: 94.3% | inhibition [6]: 2.96% | RAM network inhibition [7]: 5.8%

Cc1cccc(Nc2ncnc3nc[nH]c23)c1C
growth inhibition [1]: -10.5% | growth inhibition [2]: -8.69% | viability increase [3]: -1.75% | viability [4]: 103% | viability [5]: 103% | inhibition [6]: 2.98% | RAM network inhibition [7]: 4.52%

CC(=O)NC(C)(C)C1CC=C(C)/C(=N\O)C1 (configuration not stated)
growth inhibition [1]: -3.7% | growth inhibition [2]: -1.12% | viability increase [3]: -0.02% | viability [4]: 104% | viability [5]: 101% | inhibition [6]: 1.36% | RAM network inhibition [7]: -0.78%

NS(=O)(=O)c1ccc(CCNC(=O)NC2(C(F)(F)F)Oc3ccccc3O2)cc1
growth inhibition [1]: -2.1% | growth inhibition [2]: -6.81% | viability increase [3]: -6.42% | viability [4]: 63.4% | viability [5]: 80.3% | inhibition [6]: 0.12% | RAM network inhibition [7]: 3.68%

CCOC(=O)C1CCCN(C(=O)Cn2sc3nc(C)cc(C)c3c2=O)C1 (configuration not stated)
growth inhibition [1]: 18.4% | growth inhibition [2]: 29.4% | viability increase [3]: -8.04% | viability [4]: 3.38% (active) | viability [5]: 12.6% (active) | inhibition [6]: 1.51% | RAM network inhibition [7]: 2.71%

COc1ccc(C(=O)/C=C/N2CCCCC2)cc1OC
growth inhibition [1]: 53.1% (active) | growth inhibition [2]: 74.3% (active) | viability increase [3]: -4.55% | viability [4]: 77.8% | viability [5]: 86.6% | inhibition [6]: 0.145% | RAM network inhibition [7]: -1.38%

CCOC(=O)c1ccc(NC(=O)CSc2nc3c(c(=O)n2-c2ccccc2OC)SCC3)cc1
growth inhibition [1]: -1.49% | growth inhibition [2]: -14.6% | viability increase [3]: -2.33% | viability [4]: 85.7% | viability [5]: 81.4% | inhibition [6]: 1.34% | RAM network inhibition [7]: 3.9%

O=C(Cn1ncc2c(=O)oc3ccccc3c21)N1CCC(N2CCCCC2)CC1
growth inhibition [1]: 9.66% | growth inhibition [2]: 1.36% | viability increase [3]: -1.31% | viability [4]: 99.5% | viability [5]: 99.8% | inhibition [6]: 1.65% | RAM network inhibition [7]: 4.58%

Cc1nc2ccccc2c2oc(C(=O)N3CCN(C4CCCCC4)CC3)cc12
growth inhibition [1]: 7.91% | growth inhibition [2]: 8.38% | viability increase [3]: -3.69% | viability [4]: 44.1% | viability [5]: 57.5% | inhibition [6]: 0.555% | RAM network inhibition [7]: 3.92%

Cc1ccc2oc(=O)c3cnn(CC(=O)N(CCCN4CCOCC4)Cc4ccco4)c3c2c1
growth inhibition [1]: -16.5% | growth inhibition [2]: -28.7% | viability increase [3]: -3.59% | viability [4]: 93.2% | viability [5]: 87.9% | inhibition [6]: 1.55% | RAM network inhibition [7]: 3.73%

CCOC(=O)c1c(NC(=O)CN2CCCCC2)sc2c1CCCC2O (configuration not stated)
growth inhibition [1]: -10.4% | growth inhibition [2]: -0.48% | viability increase [3]: -4.26% | viability [4]: 70.3% | viability [5]: 65.2% | inhibition [6]: -0.195% | RAM network inhibition [7]: 4.1%

CCOC(=O)c1c(NC(=O)c2cc(C3CC3)on2)sc(C(C)=O)c1C
growth inhibition [1]: -3.19% | growth inhibition [2]: 0.635% | viability increase [3]: -1.49% | viability [4]: 104% | viability [5]: 93.3% | inhibition [6]: 1.64% | RAM network inhibition [7]: -0.58%
